# Calls of active or inactive are those of the source. The rule behind the calls is not given here.
# Legend:
# [1] = Inhibition of FAK/AKT/ROCK signaling pathway in human A549 cells assessed as decrease in OPN-induced ROCK1 expression at 5 to 10 uM after 24 hrs by Western blot analysis; assay type: cell-based
# Method in brief: (§1)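 A549 cells were given 1 nM OPN for 24 h with or without compound. 25–30 μg total protein per lane was probed with primary antibodies overnight at 4 °C, then secondary antibodies for 2 h at room temperature. Detection was by enhanced chemiluminescence, with densitometric band quantification. Mean ± SD of two independent experiments; Student's t test.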
# A549 [2] = assay: Effect on total ROCK1 protein level in OPN-stimulated human A549 cells at 5 to 10 uM after 24 hrs by Western blot analysis; assay type: ADME, cell-based; conditions: a549, 24 h; method in brief: as §1
# A549 [3] = assay: Effect on total cofilin protein level in OPN-stimulated human A549 cells at 5 to 10 uM after 24 hrs by Western blot analysis; assay type: ADME, cell-based; conditions: a549, 24 h; method in brief: as §1
# A549 [4] = assay: Cytotoxicity against human A549 cells assessed as reduction in cell viability at 20 uM after 24 hrs by MTT assay; assay type: cell-based; conditions: a549, 24 h
# Method in brief: (§2)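 A549 cells were exposed to compound in serum-free medium for 24 h, and viability was read by MTT assay. Mean ± SD of three independent experiments; Student's t test versus untreated control.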
# [5] = Inhibition of FAK/AKT/ROCK signaling pathway in human A549 cells assessed as decrease in OPN-induced AKT phosphorylation at 5 to 10 uM after 15 mins by Western blot analysis; assay type: cell-based
# A549 [6] = assay: Effect on total AKT protein level in OPN-stimulated human A549 cells at 5 to 10 uM after 24 hrs by Western blot analysis; assay type: ADME, cell-based; conditions: a549, 24 h; method in brief: as §1
# A549 [7] = assay: Effect on total LIMK1/2 protein level in OPN-stimulated human A549 cells at 5 to 10 uM after 24 hrs by Western blot analysis; assay type: ADME, cell-based; conditions: a549, 24 h; method in brief: as §1
# A549 [8] = assay: Effect on total FAK protein level in OPN-stimulated human A549 cells at 5 to 10 uM after 24 hrs by Western blot analysis; assay type: ADME, cell-based; conditions: a549, 24 h; method in brief: as §1
# A549 [9] = assay: Anti-invasive activity in human A549 cells assessed as inhibition of OPN-induced cell invasion to matrigel coated invasion chamber at 10 uM preincubated for 30 mins followed by OPN stimulation measured after 24 hrs by boyden chamber assay; assay type: functional
# Method in brief: (§3)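 Boyden chamber with a Matrigel-coated filter. Cells were pretreated with compound for 30 min and loaded into the upper wells, with 1 nM OPN in the lower wells. After 24 h at 37 °C, cells were stained, random fields were photographed at 200×, and cells on the lower surface were counted. Mean ± SD of two independent experiments; Student's t test.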
# A549 [10] = assay: Cytotoxicity against human A549 cells assessed as reduction in cell viability at 10 uM after 24 hrs by MTT assay; assay type: cell-based; conditions: a549, 24 h; method in brief: as §2
# [11] = Inhibition of FAK/AKT/ROCK signaling pathway in human A549 cells assessed as decrease in OPN-induced phosphorylation of cofilin at 5 to 10 uM after 24 hrs by Western blot analysis; assay type: cell-based; method in brief: as §1
# [12] = Inhibition of FAK/AKT/ROCK signaling pathway in human A549 cells assessed as decrease in OPN-induced phosphorylation of LIMK1/2 at 5 to 10 uM after 24 hrs by Western blot analysis; assay type: cell-based; method in brief: as §1
# A549 [13] = assay: Anti-invasive activity in human A549 cells assessed as inhibition of OPN-induced cell invasion to matrigel coated invasion chamber at 5 uM preincubated for 30 mins followed by OPN stimulation measured after 24 hrs by boyden chamber assay; assay type: functional; method in brief: as §3
# [14] = Inhibition of FAK/AKT/ROCK signaling pathway in human A549 cells assessed as decrease in OPN-induced lamellipodia formation at 10 uM after 24 hrs by rhodamine phalloidin/DAPI staining based immunofluorescence assay; assay type: cell-based
# Method in brief: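 5 × 10^4 cells/well were seeded on chamber slides and treated with 1 nM OPN for 24 h with or without 10 μM compound. Cells were fixed in 4% formaldehyde/PBS pH 7.4 for 10 min and permeabilized in 0.5% Triton X-100 for 5 min. They were stained with 100 nM rhodamine phalloidin for 30 min at room temperature in the dark, counterstained with DAPI, and imaged by confocal microscopy at 600×.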
# [15] = biological target: Focal adhesion kinase 1 (Homo sapiens) (UniProt Q05397); assay: Inhibition of FAK signaling pathway in human A549 cells assessed as decrease in OPN-induced FAK phosphorylation at 5 to 10 uM after 15 mins by Western blot analysis; assay type: cell-based
# Focal adhesion kinase 1 (Homo sapiens), sequence (Q05397 2-1052 limits assumed): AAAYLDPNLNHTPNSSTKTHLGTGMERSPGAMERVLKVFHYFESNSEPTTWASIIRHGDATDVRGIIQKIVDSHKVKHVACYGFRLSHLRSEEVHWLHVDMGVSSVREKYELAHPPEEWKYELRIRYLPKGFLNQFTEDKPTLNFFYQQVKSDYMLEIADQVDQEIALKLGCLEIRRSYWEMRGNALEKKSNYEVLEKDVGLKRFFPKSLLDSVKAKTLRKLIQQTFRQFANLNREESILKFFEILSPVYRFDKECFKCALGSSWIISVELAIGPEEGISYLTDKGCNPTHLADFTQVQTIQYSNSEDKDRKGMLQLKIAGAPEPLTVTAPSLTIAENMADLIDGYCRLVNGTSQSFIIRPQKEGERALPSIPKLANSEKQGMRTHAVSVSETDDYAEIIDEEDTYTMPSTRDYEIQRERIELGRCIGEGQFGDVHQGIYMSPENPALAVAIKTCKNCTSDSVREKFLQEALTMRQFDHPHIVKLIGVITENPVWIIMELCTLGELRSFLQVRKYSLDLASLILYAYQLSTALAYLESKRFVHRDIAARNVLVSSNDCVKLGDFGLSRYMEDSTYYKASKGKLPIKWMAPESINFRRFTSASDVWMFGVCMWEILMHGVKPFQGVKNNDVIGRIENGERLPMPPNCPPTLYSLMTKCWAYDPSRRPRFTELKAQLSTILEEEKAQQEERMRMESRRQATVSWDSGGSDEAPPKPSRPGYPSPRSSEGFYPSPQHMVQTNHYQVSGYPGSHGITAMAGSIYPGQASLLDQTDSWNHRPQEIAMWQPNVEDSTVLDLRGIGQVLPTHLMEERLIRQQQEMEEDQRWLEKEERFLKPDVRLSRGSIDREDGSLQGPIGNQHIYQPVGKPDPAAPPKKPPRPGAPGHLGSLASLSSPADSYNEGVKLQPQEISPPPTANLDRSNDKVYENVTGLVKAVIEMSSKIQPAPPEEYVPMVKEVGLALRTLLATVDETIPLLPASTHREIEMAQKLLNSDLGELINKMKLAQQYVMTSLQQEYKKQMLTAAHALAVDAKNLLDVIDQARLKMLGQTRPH
smiles,measurement,setting,value
C/C1=C\CC(C)(C)/C=C/C(=O)/C(C)=C/CC1 [ZERUMBONE],inhibition,[1],Dose-dependent effect
same,Activity,A549 [2],Non-toxic
same,Activity,A549 [3],Non-toxic
same,Activity,A549 [4],Toxic
same,inhibition,[5],Active
same,Activity,A549 [6],Non-toxic
same,Activity,A549 [7],Non-toxic
same,Activity,A549 [8],Non-toxic
same,inhibition at 10 µM,A549 [9],69%
same,Activity,A549 [10],Non-toxic
same,inhibition,[11],Dose-dependent effect
same,inhibition,[12],Dose-dependent effect
same,inhibition at 5 µM,A549 [13],48%
same,inhibition,[14],Active
same,inhibition,[15],Active

# Source: ChEMBL document CHEMBL3785032, “Zerumbone Suppresses Osteopontin-Induced Cell Invasion Through Inhibiting the FAK/AKT/ROCK Pathway in Human Non-Small Cell Lung Cancer A549 Cells” (J Nat Prod, 2016)
